Assay [1] addresses T1, Hypoxia up-regulated protein 1 (Homo sapiens) (UniProt Q9Y4L1).
T1 sequence (whole entry): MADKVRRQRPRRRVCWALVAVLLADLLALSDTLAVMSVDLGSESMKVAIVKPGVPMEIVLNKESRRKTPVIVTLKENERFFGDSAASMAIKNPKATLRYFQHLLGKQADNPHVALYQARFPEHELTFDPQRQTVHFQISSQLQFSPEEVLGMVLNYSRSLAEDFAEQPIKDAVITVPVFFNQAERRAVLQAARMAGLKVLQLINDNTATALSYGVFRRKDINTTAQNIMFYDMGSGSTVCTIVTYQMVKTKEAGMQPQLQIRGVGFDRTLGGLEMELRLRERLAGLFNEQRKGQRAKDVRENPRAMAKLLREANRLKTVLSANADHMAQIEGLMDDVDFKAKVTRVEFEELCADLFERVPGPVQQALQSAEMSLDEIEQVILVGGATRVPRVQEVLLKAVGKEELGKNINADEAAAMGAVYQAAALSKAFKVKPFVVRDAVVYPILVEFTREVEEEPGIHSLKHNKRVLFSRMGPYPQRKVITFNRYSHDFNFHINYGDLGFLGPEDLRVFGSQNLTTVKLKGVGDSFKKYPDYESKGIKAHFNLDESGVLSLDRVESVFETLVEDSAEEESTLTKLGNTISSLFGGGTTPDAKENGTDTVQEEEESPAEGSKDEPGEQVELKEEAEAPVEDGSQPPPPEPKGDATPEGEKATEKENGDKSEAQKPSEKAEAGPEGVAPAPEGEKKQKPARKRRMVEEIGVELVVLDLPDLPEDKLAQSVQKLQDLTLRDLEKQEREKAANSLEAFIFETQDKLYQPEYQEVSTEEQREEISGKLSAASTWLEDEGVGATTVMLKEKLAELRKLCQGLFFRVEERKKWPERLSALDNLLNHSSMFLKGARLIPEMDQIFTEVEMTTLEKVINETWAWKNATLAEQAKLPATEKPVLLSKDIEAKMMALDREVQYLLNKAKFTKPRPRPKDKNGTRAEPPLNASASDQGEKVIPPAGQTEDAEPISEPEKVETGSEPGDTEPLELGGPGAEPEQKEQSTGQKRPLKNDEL
The experiment in a line: Displacement of 3-(1-methyl-N-(pyridin-2-yl)-2-((4-(N-((S)-6,9,25-trioxo-29-((3aS,4S,6aR)-2-oxohexahydro-1H-thieno[3,4-d]imidazol-4-yl)-8-(4-(3-(trifluoromethyl)-3H-diazirin-3-yl)benzamido)-14,17,20-trioxa-5,10,24-triazanonacosyl)carbamimidoyl)phenylamino)methyl)-1H-benzo[d]imidazole-5-carboxamido)propanoic acid from HYOU1 in human HepG2 cell lysate after 1 hr by capture compound based LC/MS analysis. The assay is classed as cell-free. Summed up:
(§1)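 Capture compound MS: 400 μg HepG2 or K562 lysate in capture buffer, precleared with streptavidin beads 30 min at 4 °C. Competition controls preincubated 30 min at 4 °C with free drug (10 μL of 1 mM). Capture compound (10 μL of 50 μM) equilibrated 1 h at 4 °C, UV-irradiated 10 min, streptavidin bead pulldown, on-bead trypsin digestion, nanoLC-MS/MS. Spectral counts compared capture vs competition (t test). HepG2 in quadruplicate, K562 in duplicate.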

For assay [2], the target named is T2, Ribosyldihydronicotinamide dehydrogenase [quinone] (Homo sapiens) (UniProt P16083).
T2 sequence (whole entry): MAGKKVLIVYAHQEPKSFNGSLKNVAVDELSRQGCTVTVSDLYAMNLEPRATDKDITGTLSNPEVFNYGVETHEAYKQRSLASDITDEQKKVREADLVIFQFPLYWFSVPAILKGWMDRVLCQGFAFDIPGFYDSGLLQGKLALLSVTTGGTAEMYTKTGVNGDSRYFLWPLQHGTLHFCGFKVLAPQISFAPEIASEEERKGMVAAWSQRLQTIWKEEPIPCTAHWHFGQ
Description: Displacement of 3-(1-methyl-N-(pyridin-2-yl)-2-((4-(N-((S)-6,9,25-trioxo-29-((3aS,4S,6aR)-2-oxohexahydro-1H-thieno[3,4-d]imidazol-4-yl)-8-(4-(3-(trifluoromethyl)-3H-diazirin-3-yl)benzamido)-14,17,20-trioxa-5,10,24-triazanonacosyl)carbamimidoyl)phenylamino)methyl)-1H-benzo[d]imidazole-5-carboxamido)propanoic acid from NQO2 in human liver microsomes after 1 hr by Western blot analysis. The conditions noted are these: Microsome. In outline:
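NQO2 capture from HepG2 or K562 lysate, or from pooled human liver microsomes, with capture compound (1 h, 4 °C) after 30 min competitor preincubation. UV cross-linked 10 min and streptavidin pulldown. Detection by Western blot: anti-NQO2 1:500, then HRP anti-rabbit secondary 1:1000.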
A general note: Liver microsomes are vesicles of endoplasmic reticulum, rich in cytochrome P450 enzymes.

Assay [3] has as its target Histamine N-methyltransferase (Homo sapiens) (UniProt P50135). Description: Displacement of 3-(1-methyl-N-(pyridin-2-yl)-2-((4-(N-((S)-6,9,25-trioxo-29-((3aS,4S,6aR)-2-oxohexahydro-1H-thieno[3,4-d]imidazol-4-yl)-8-(4-(3-(trifluoromethyl)-3H-diazirin-3-yl)benzamido)-14,17,20-trioxa-5,10,24-triazanonacosyl)carbamimidoyl)phenylamino)methyl)-1H-benzo[d]imidazole-5-carboxamido)propanoic acid from HNMT in human HepG2 cell lysate after 1 hr by capture compound based LC/MS analysis. It is filed as cell-free. Summed up: as §1

Assay [4] is described as follows: Inhibition of human alpha thrombin using Boc-Val-Pro-Arg-AMC as substrate after 2 hrs by fluorometric analysis. In outline:
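Human α-thrombin at 5.5 ng/mL final with Boc-Val-Pro-Arg-AMC (15 μM) in 50 mM Tris pH 7.5, 150 mM NaCl, 0.05% Tween 20. Compound tested as 16 two-fold dilutions in DMSO, 2.5 mM to 75 nM. Incubated 2 h at room temperature; fluorescence read at ex 355, em 460 nm for percent inhibition.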

Activity calls are given as the source filed them. The rule behind the calls is not given here.

Sequence of Histamine N-methyltransferase (Homo sapiens) (P50135 whole entry): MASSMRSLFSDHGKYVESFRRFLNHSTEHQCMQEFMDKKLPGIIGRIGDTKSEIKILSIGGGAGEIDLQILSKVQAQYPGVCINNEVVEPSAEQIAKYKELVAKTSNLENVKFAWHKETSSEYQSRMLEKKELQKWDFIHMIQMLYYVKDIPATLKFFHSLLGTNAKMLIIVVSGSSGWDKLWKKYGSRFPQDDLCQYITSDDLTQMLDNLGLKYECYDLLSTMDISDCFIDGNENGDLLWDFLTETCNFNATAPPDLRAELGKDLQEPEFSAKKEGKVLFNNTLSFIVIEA

What is called IC50 is the concentration that gives 50% inhibition. Regarding `Cn1c(CNc2ccc(C(=N)N)cc2)nc2cc(C(=O)N(CCC(=O)O)c3ccccn3)ccc21` [DABIGATRAN], the result in assay [1], in assay [2] and in assay [3] was Active. In assay [4], this molecule came in with an IC50 of 0.0138 µM.

Source of the values: ChEMBL document CHEMBL2216748 (J Med Chem, 2012).
